Active and inactive are the calls of the source. The rule behind the calls is not given here.
Assays:
[1] = Antiproliferative activity against PDGF-induced rat aortic VSMC by colorimetric assay; format: functional, tissue-based; conditions: Aorta
Procedure, shortened: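 Rat aortic SMCs stimulated with PDGF; inhibition of proliferation read by a colorimetric assay; IC50 values determined by comparison to mycophenolic acid as standard agent.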

[2] = Down-regulation of cyclin A protein expression in rat aortic VSMC at 1 ug/ml after 48 hrs by Western blot; format: functional, tissue-based; conditions: Aorta
Procedure, shortened: (§1)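 Total cell lysates from cultured SMCs treated with 1 µg/mL for 48 h; PCNA, cyclin A, cyclin D1, pRb (also cdk 2) probed by Western blot.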

[3] = Cell cycle arrest in rat aortic VSMC assessed as DNA accumulation at G2/M phase at 1 ug/ml after 48 hrs relative to control; format: functional, cell-based
Procedure, shortened: (§2)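 Cultured SMCs treated with 1 µg/mL for 48 h alongside a vehicle-treated control; DNA content per cell-cycle phase analysed by flow cytometry.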

VSMC [4] = assay: Effect on pRb protein expression in rat aortic VSMC at 1 ug/ml after 48 hrs by Western blot; format: functional, tissue-based; conditions: Aorta; procedure, shortened: as §1
[5] = Down-regulation of PCNA protein expression in rat aortic VSMC at 1 ug/ml after 48 hrs by Western blot; format: functional, tissue-based; conditions: Aorta; procedure, shortened: as §1
[6] = Cell cycle arrest in rat aortic VSMC assessed as DNA accumulation at G0/G1 phase at 1 ug/ml after 48 hrs relative to control; format: functional, cell-based; procedure, shortened: as §2
VSMC [7] = assay: Effect on cyclin D1 protein expression in rat aortic VSMC at 1 ug/ml after 48 hrs by Western blot; format: functional, tissue-based; conditions: Aorta; procedure, shortened: as §1
[8] = target: RAC-alpha serine/threonine-protein kinase (Rattus norvegicus) (UniProt P47196); assay: Inhibition of Akt phosphorylation in rat aortic VSMC at 1 ug/ml after 1 hr; format: tissue-based; conditions: Aorta
Procedure, shortened: (§3)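 Cultured SMCs exposed to test agent for 1 h; phosphorylated ERK and phosphorylated Akt examined by Western blot.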

Rattus norvegicus = organism: Rattus norvegicus; assay: Inhibition of ERK phosphorylation in rat aortic VSMC at 1 ug/ml after 1 hr; format: tissue-based; conditions: Aorta; procedure, shortened: as §3
[9] = Cell cycle arrest in rat aortic VSMC assessed as DNA accumulation at S phase at 1 ug/ml after 48 hrs relative to control; format: functional, cell-based; procedure, shortened: as §2
VSMC [10] = assay: Antiproliferative activity against PDGF-induced rat aortic VSMC assessed as cell density at 1 ug/ml after 48 hrs by phase-contrast microscope; format: functional, cell-based
Procedure, shortened: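 Cultured rat aortic SMCs exposed to 1 µg/mL test agent or DMSO vehicle alone for 48 h; cell density judged by observation and photography under a phase-contrast microscope.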

Chain of RAC-alpha serine/threonine-protein kinase (Rattus norvegicus) (P47196 whole entry): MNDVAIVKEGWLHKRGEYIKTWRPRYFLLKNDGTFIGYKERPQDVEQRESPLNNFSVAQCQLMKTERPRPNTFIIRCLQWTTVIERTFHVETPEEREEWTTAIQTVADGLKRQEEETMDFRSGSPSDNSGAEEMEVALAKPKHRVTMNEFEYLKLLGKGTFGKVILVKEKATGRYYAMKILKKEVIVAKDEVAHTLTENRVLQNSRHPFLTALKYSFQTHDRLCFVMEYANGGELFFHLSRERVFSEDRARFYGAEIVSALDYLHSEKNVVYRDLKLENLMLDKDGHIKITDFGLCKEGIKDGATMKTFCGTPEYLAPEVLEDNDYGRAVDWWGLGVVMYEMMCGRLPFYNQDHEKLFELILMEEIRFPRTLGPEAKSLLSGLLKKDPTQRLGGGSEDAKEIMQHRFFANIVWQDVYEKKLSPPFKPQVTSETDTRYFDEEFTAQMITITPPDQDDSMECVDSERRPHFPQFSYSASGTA

Cc1ccc(SC2=C(Cl)C(=O)c3nc(-c4ccccc4)[nH]c3C2=O)cc1
IC50 [1]: 1 µM

O=C1C(Cl)=C(Nc2ccc(OC(F)(F)F)cc2)C(=O)c2[nH]c(-c3ccccn3)nc21
IC50 [1]: 20 µM

O=C1C(Cl)=C(Nc2ccc(Br)cc2)C(=O)c2[nH]c(-c3cccnc3)nc21
IC50 [1]: 50 µM

Cc1ccc(NC2=C(Cl)C(=O)c3nc(-c4ccccn4)[nH]c3C2=O)cc1
IC50 [1]: 50 µM

O=C1C(Cl)=C(Sc2ccccc2)C(=O)c2[nH]c(-c3ccccc3)nc21
IC50 [1]: 1.5 µM

O=C1C(Cl)=C(Nc2ccc(Br)cc2)C(=O)c2[nH]c(-c3ccccn3)nc21
IC50 [1]: 6.5 µM

O=C1C(Cl)=C(Sc2ccc(Cl)cc2)C(=O)c2[nH]c(-c3ccccn3)nc21
IC50 [1]: 4 µM

O=C1C(Cl)=C(Nc2ccc(F)cc2)C(=O)c2[nH]c(-c3cccnc3)nc21
IC50 [1]: 21 µM

COc1ccc(SC2=C(Cl)C(=O)c3nc(-c4ccccn4)[nH]c3C2=O)cc1
IC50 [1]: 4.2 µM

O=C1C(Cl)=C(Nc2ccc(Cl)cc2)C(=O)c2[nH]c(-c3ccccn3)nc21
IC50 [1]: 12.1 µM

O=C1C(Cl)=C(Sc2ccc(O)cc2)C(=O)c2[nH]c(-c3ccccc3)nc21
IC50 [1]: 2 µM

O=C1C(Cl)=C(Nc2ccccc2)C(=O)c2[nH]c(-c3ccccc3)nc21
IC50 [1]: 4 µM

O=C1C(Cl)=C(Sc2ccc(Br)cc2)C(=O)c2[nH]c(-c3ccccc3)nc21
IC50 [1]: 1.5 µM

O=C1C(Cl)=C(Nc2ccc(C(F)(F)F)cc2)C(=O)c2[nH]c(-c3ccccn3)nc21
IC50 [1]: 1 µM

O=C1C(Cl)=C(Nc2ccc(F)cc2)C(=O)c2[nH]c(-c3ccncc3)nc21
IC50 [1]: 50 µM

O=C1C(Cl)=C(Nc2ccc(Cl)cc2)C(=O)c2[nH]c(-c3ccncc3)nc21
IC50 [1]: 25 µM

COc1ccc(NC2=C(Cl)C(=O)c3nc(-c4ccccn4)[nH]c3C2=O)cc1
IC50 [1]: 20 µM

Cc1ccc(NC2=C(Cl)C(=O)c3nc(-c4ccccc4)[nH]c3C2=O)cc1
IC50 [1]: 3 µM

COc1ccc(NC2=C(Cl)C(=O)c3nc(-c4ccncc4)[nH]c3C2=O)cc1
IC50 [1]: 50 µM

O=C1C(Cl)=C(Sc2ccc(Br)cc2)C(=O)c2[nH]c(-c3ccccn3)nc21
IC50 [1]: 12 µM

O=C1C(Cl)=C(Nc2ccc(OC(F)(F)F)cc2)C(=O)c2[nH]c(-c3ccccc3)nc21
IC50 [1]: 1.5 µM

Cc1cccc(SC2=C(Cl)C(=O)c3nc(-c4ccccc4)[nH]c3C2=O)c1
IC50 [1]: 2 µM

CCOc1ccc(NC2=C(Cl)C(=O)c3nc(-c4ccccc4)[nH]c3C2=O)cc1
IC50 [1]: 50 µM

O=C1C(Cl)=C(Nc2ccc(F)cc2)C(=O)c2[nH]c(-c3ccccn3)nc21
IC50 [1]: 9.4 µM

CCc1ccc(SC2=C(Cl)C(=O)c3nc(-c4ccccn4)[nH]c3C2=O)cc1
IC50 [1]: 7 µM

O=C1C(Cl)=C(Nc2ccc(C(F)(F)F)cc2)C(=O)c2[nH]c(-c3ccccc3)nc21
IC50 [1]: 9.4 µM

Cc1ccc(NC2=C(Cl)C(=O)c3nc(-c4ccccc4)[nH]c3C2=O)cc1C
IC50 [1]: 3 µM

COc1c(C)c2c(c(O)c1C/C=C(\C)CCC(=O)O)C(=O)OC2 [MYCOPHENOLIC ACID]
IC50 [1]: 1 µM

COc1ccc(NC2=C(Cl)C(=O)c3nc(-c4ccccc4)[nH]c3C2=O)cc1
IC50 [1]: 2 µM

COc1ccc(NC2=C(Cl)C(=O)c3nc(-c4cccnc4)[nH]c3C2=O)cc1
IC50 [1]: 42 µM

O=C1C(Cl)=C(Nc2ccc(Cl)cc2)C(=O)c2[nH]c(-c3ccccc3)nc21
IC50 [1]: 5.3 µM

O=C1C(Cl)=C(Nc2ccc(Br)cc2)C(=O)c2[nH]c(-c3ccncc3)nc21
IC50 [1]: 100 µM

COc1ccc(SC2=C(Cl)C(=O)c3nc(-c4ccccc4)[nH]c3C2=O)cc1
Activity [2]: Active
Activity [3]: 8%
Activity (VSMC [4]): Active
Activity [5]: Active
Activity [6]: 59.6%
IC50 [1]: 1 µM
Activity (VSMC [7]): Active
Activity [8]: Active
Activity (Rattus norvegicus): Active
Activity [9]: 22.4%
Activity (VSMC [10]): Active

O=C1C(Cl)=C(Nc2ccc(Cl)cc2)C(=O)c2[nH]c(-c3cccnc3)nc21
IC50 [1]: 20 µM

Cc1ccc(SC2=C(Cl)C(=O)c3nc(-c4ccccn4)[nH]c3C2=O)cc1
IC50 [1]: 2.5 µM

CCc1ccc(NC2=C(Cl)C(=O)c3nc(-c4ccccc4)[nH]c3C2=O)cc1
IC50 [1]: 10.7 µM

Source: ChEMBL document CHEMBL1145607, “Design, synthesis and evaluation of 2-phenyl-1H-benzo[d]imidazole-4,7-diones as vascular smooth muscle cell proliferation inhibitors” (Bioorg Med Chem Lett, 2008)
